13 compounds from ChEMBL document CHEMBL1145060, “Synthesis and evaluation of pharmacological properties of novel annelated 2,3-benzodiazepine derivatives” (2003) can be followed below.

The nature of test [1]: Anticonvulsant activity against Audiogenic seizures in DBA/2 mice was observed in clonic phase after intraperitoneal injection. Format: functional. As to conditions: Mus musculus, ip. Put shortly:
(§1)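 Compound given intraperitoneally to DBA/2 mice 30 min before audiogenic seizure testing; clonic and tonic phases scored. ED50 (μmol/kg) with 95% confidence limits calculated by Litchfield and Wilcoxon.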

A short description of test [2]: Anticonvulsant activity against Audiogenic seizures in DBA/2 mice was observed in tonic phase after intraperitoneal injection. Type of test: functional. To be noted: Mus musculus, ip. Put shortly:
as §1

The nature of test [3]: Anticonvulsant activity against PTZ induced seizures was observed in mice after intraperitoneal injection. As to conditions: Mus musculus, ip. Format: functional. Put shortly:
(§2)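 Swiss mice dosed ip 45 min before seizure induction by maximal electroshock (MES) or pentylenetetrazole (PTZ). ED50 (μmol/kg) with 95% confidence limits by Litchfield and Wilcoxon method.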

A short description of test [4]: Anticonvulsant activity against Audiogenic seizures in DBA/2 mice was observed in tonic phase after pretreatment with Aniracetam. Type of test: functional. As to conditions: Mus musculus. Put shortly:
(§3)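 Audiogenic seizure test in DBA/2 mice, clonic and tonic phases; aniracetam 50 nmol given icv 60 min before testing, together with ip compound. ED50 with 95% confidence limits by Litchfield and Wilcoxon method.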

A short description of test [5]: Anticonvulsant activity against AMPA-induced seizures in DBA/2 mice was observed in clonic phase after intraperitoneal injection. Format: functional, Mus musculus. An outline of the steps:
(§4)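 DBA/2 mice given compound intraperitoneally, then challenged with AMPA to induce seizures; clonic and tonic phases scored separately. ED50 (μmol/kg) with 95% confidence limits by Litchfield and Wilcoxon method.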

Test [6] in a line: Anticonvulsant activity against Audiogenic seizures in DBA/2 mice was observed in clonic phase after pretreatment with Aniracetam. As to conditions: Mus musculus. Format: functional. An outline of the steps:
as §3

Test [7] is described as follows: Anticonvulsant activity against AMPA-induced seizures in DBA/2 mice was observed in tonic phase after intraperitoneal injection. Format: functional. As to conditions: Mus musculus, ip. Put shortly:
as §4

A short description of test [8]: Anticonvulsant activity against in MES was observed in mice after intraperitoneal injection. Type of test: functional. To be noted: Mus musculus, ip. An outline of the steps: as §2
Where [9] appears, read: Mus musculus, ip, read-out: ED50.

SMILES strings stand for the structures.

For `COc1cc2c(cc1OC)C(c1cccc([N+](=O)[O-])c1)=Nn1c(n[nH]c(=O)c1=O)C2`, the figures for the ED50 in test [1] and in test [2] were more than 120 µmol/kg and 88.9 µmol/kg, respectively.
Take `COc1cc2c(cc1OC)C(c1ccc(Cl)cc1)=Nn1c(O)nnc1C2`: the ED50 turned out to be 33.1 µmol/kg in test [3]; 28.8 µmol/kg in test [1]; 71.8 µmol/kg in test [4]; 46.8 µM/kg in test [5]; 46.8 µmol/kg in test [5] (setting [9]); 14.1 µmol/kg in test [2]. Also, in test [6], the ED50 is 87.8 µmol/kg.
With `COc1cc2c(cc1OC)C(c1ccc([N+](=O)[O-])cc1)=Nn1c(n[nH]c(=O)c1=O)C2`, the ED50 in test [1] amounted to 60 µmol/kg; in test [2] it was 25.7 µmol/kg.
On to `COc1cc2c(cc1OC)C(c1cccc(N)c1)=Nn1c(n[nH]c(=O)c1=O)C2`, for which the ED50 came to 74.5 µmol/kg in test [1] and 57.7 µmol/kg in test [2].
Turning to `COc1cc2c(cc1OC)C(c1ccc(N)cc1)=NNC(=O)C2`, the ED50 in test [1] is 15 µmol/kg; in test [4] it was 56.2 µmol/kg; in test [7] it was 25 µmol/kg.
With `CC1=NN=C(c2ccc(N)cc2)c2cc3c(cc2C1)OCO3` [GYKI-52466], the ED50 in test [4] was 100 µmol/kg; in test [5] (setting [9]), 57.5 µmol/kg.
As for `COc1cc2c(cc1OC)C(c1ccc(F)cc1)=Nn1c(n[nH]c(=O)c1=O)C2`, the ED50 in test [3] amounted to 63.2 µmol/kg; in test [1], 39.2 µmol/kg; in test [2] it was 28 µmol/kg; in test [8], 37.8 µmol/kg.
On to `COc1cc2c(cc1OC)C(c1ccc(Cl)cc1)=Nn1c(n[nH]c(=O)c1=O)C2`, for which the figures for the ED50 in test [1] and in test [2] were 37.4 µmol/kg and 33 µmol/kg, respectively.
Regarding `COc1cc2c(cc1OC)C(c1ccc(Br)cc1)=Nn1c(n[nH]c(=O)c1=O)C2`, the ED50 in test [1] amounted to 76.6 µmol/kg; in test [2], 54.6 µmol/kg.
On to `CC(=O)N1N=C(c2ccc(N)cc2)c2cc3c(cc2C[C@H]1C)OCO3` [TALAMPANEL], for which the ED50 amounted to 56.3 µmol/kg in test [3], 44.2 µmol/kg in test [5] (setting [9]), 9.7 µmol/kg in test [2] and 28.8 µmol/kg in test [8].
`COc1cc2c(cc1OC)C(c1ccccc1)=Nn1c(n[nH]c(=O)c1=O)C2`: the ED50 in test [3] worked out at 57.6 µmol/kg; in test [1] it was 33.6 µmol/kg; in test [2] it was 17.9 µmol/kg; in test [8], 36.6 µmol/kg.
For `COc1cc2c(cc1OC)C(c1ccc(N)cc1)=Nn1c(n[nH]c(=O)c1=O)C2`, the results for the ED50 in test [1] and in test [2] were 59.3 µmol/kg and 52.8 µmol/kg, respectively.
On to `COc1cc2c(cc1OC)C(c1ccc(Br)cc1)=Nn1c(O)nnc1C2`, for which the ED50 came to 13.8 µmol/kg in test [3]; 3.65 µmol/kg in test [1]; 7.87 µmol/kg in test [4]; 17.7 µM/kg in test [5]; 17.7 µmol/kg in test [5] (setting [9]); 1.34 µmol/kg in test [2]. For the same compound, the ED50 in test [8] was 5.93 µmol/kg; in test [6], 18.6 µmol/kg.
